Reference: ChEMBL document CHEMBL4184173, “Synthesis and in vitro evaluations of 6-(hetero)-aryl-imidazo[1,2-b]pyridazine-3-sulfonamide's as an inhibitor of TNF-α production” (Bioorg Med Chem Lett, 2018)

Tested on: PBMC
Assay: Cytotoxicity against human PBMC by MTS assay
Format: cell-based
Outline: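 Cells from the LPS-stimulated hPBMC assay were given MTS-[…] reagent and incubated 5-6 h until absorbance reached 0.5. Read at 490 nm. Percent cytotoxicity was calculated from mean absorbance relative to the 0.5% DMSO vehicle control.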

Row | Compound | IC50
1 | CS(=O)(=O)c1ccc(-c2ccc3ncc(S(=O)(=O)N4CCC(C#N)(c5ccccc5)CC4)n3n2)cc1 | > 30 µM
2 | N#CC1(c2ccccc2)CCN(S(=O)(=O)c2cnc3ccc(Cl)nn23)CC1 | > 30 µM
3 | O=S(=O)(c1cnc2ccc(-c3cncc(F)c3)nn12)N1CCN(c2ccccn2)CC1 | > 30 µM
4 | CS(=O)(=O)c1ccc(-c2ccc3ncc(S(=O)(=O)NCC4CCCO4)n3n2)cc1 (centres undefined) | > 30 µM
5 | O=S(=O)(NCC1CCCO1)c1cnc2ccc(-c3cncc(C(F)(F)F)c3)nn12 (centres undefined) | > 30 µM
6 | COc1cccc(CNS(=O)(=O)c2cnc3ccc(-c4cncc(C(F)(F)F)c4)nn23)c1 | > 30 µM
7 | COc1cccc(CNS(=O)(=O)c2cnc3ccc(-c4ccc(OC)nc4)nn23)c1 | > 30 µM
8 | O=S(=O)(c1cnc2ccc(-c3cccnc3)nn12)N1CCN(c2ccccn2)CC1 | > 30 µM
9 | O=S(=O)(NCC1CCCO1)c1cnc2ccc(-c3cccnc3)nn12 (centres undefined) | > 30 µM
10 | N#CC1(c2ccccc2)CCN(S(=O)(=O)c2cnc3ccc(-c4cncc(F)c4)nn23)CC1 | > 30 µM
11 | O=S(=O)(NCC1CCCO1)c1cnc2ccc(-c3cncc(F)c3)nn12 (centres undefined) | > 30 µM
12 | NS(=O)(=O)c1cnc2ccc(Cl)nn12 | > 30 µM
13 | N#CC1(c2ccccc2)CCN(S(=O)(=O)c2cnc3ccc(-c4cccnc4)nn23)CC1 | > 30 µM
14 | O=S(=O)(c1cnc2ccc(Cl)nn12)N1CCN(c2ccccc2)CC1 | > 30 µM
15 | O=S(=O)(c1cnc2ccc(Cl)nn12)N1CCN(Cc2ccccc2)CC1 | > 30 µM
16 | COc1cccc(CNS(=O)(=O)c2cnc3ccc(-c4ccc(S(C)(=O)=O)cc4)nn23)c1 | > 30 µM
17 | CCN1CCN(S(=O)(=O)c2cnc3ccc(-c4ccc(OC)cc4)nn23)CC1 | > 30 µM
18 | CCN1CCN(S(=O)(=O)c2cnc3ccc(-c4ccc(OC)nc4)nn23)CC1 | > 30 µM
19 | O=S(=O)(c1cnc2ccc(-c3cncc(C(F)(F)F)c3)nn12)N1CCN(c2ccccn2)CC1 | > 30 µM
20 | COc1ccc(-c2ccc3ncc(S(=O)(=O)NCC4CCCO4)n3n2)cc1 (centres undefined) | > 30 µM
21 | COc1ccc(-c2ccc3ncc(S(=O)(=O)NCC4CCCO4)n3n2)cn1 (centres undefined) | > 30 µM

Row | Compound | IC50
22 | N#CC1(c2ccccc2)CCN(S(=O)(=O)c2cnc3ccc(-c4cncc(C(F)(F)F)c4)nn23)CC1 | > 30 µM
23 | Nc1ncc(-c2ccc3ncc(S(=O)(=O)N4CCN(c5ccccn5)CC4)n3n2)cc1C(F)(F)F | > 30 µM
24 | CCN1CCN(S(=O)(=O)c2cnc3ccc(-c4cncc(F)c4)nn23)CC1 | > 30 µM
25 | COc1cccc(CNS(=O)(=O)c2cnc3ccc(-c4cncc(F)c4)nn23)c1 | > 30 µM
26 | O=S(=O)(c1cnc2ccc(Cl)nn12)N1CCN(c2ccccn2)CC1 | > 30 µM
27 | O=S(=O)(NCC1CCCO1)c1cnc2ccc(Cl)nn12 (centres undefined) | > 30 µM
28 | O=S(=O)(c1cnc2ccc(-c3cccnc3)nn12)N1CCN(Cc2ccccc2)CC1 | > 30 µM
29 | CCN1CCN(S(=O)(=O)c2cnc3ccc(-c4ccc(S(C)(=O)=O)cc4)nn23)CC1 | > 30 µM
30 | CCN1CCN(S(=O)(=O)c2cnc3ccc(-c4cncc(C(F)(F)F)c4)nn23)CC1 | > 30 µM
31 | COc1ccc(-c2ccc3ncc(S(=O)(=O)N4CCN(c5ccccn5)CC4)n3n2)cn1 | > 30 µM
32 | COc1cccc(CNS(=O)(=O)c2cnc3ccc(-c4cccnc4)nn23)c1 | > 30 µM
33 | COc1ccc(-c2ccc3ncc(S(=O)(=O)N4CCC(C#N)(c5ccccc5)CC4)n3n2)cc1OC | > 30 µM
34 | COc1cccc(CNS(=O)(=O)c2cnc3ccc(-c4cnc(N)c(C(F)(F)F)c4)nn23)c1 | > 30 µM
35 | CS(=O)(=O)c1ccc(-c2ccc3ncc(S(=O)(=O)N4CCN(Cc5ccccc5)CC4)n3n2)cc1 | > 30 µM
36 | CS(=O)(=O)c1ccc(-c2ccc3ncc(S(=O)(=O)N4CCN(c5ccccn5)CC4)n3n2)cc1 | > 30 µM
37 | Nc1ncc(-c2ccc3ncc(S(N)(=O)=O)n3n2)cc1C(F)(F)F | > 30 µM
38 | CCN1CCN(S(=O)(=O)c2cnc3ccc(-c4cccnc4)nn23)CC1 | > 30 µM
39 | CCN1CCN(S(=O)(=O)c2cnc3ccc(Cl)nn23)CC1 | > 30 µM
40 | O=S(=O)(c1cnc2ccc(-c3cncc(F)c3)nn12)N1CCN(Cc2ccccc2)CC1 | > 30 µM
41 | COc1cccc(CNS(=O)(=O)c2cnc3ccc(Cl)nn23)c1 | > 30 µM
42 | COc1ccc(C2CNC(=O)C2)cc1OC1CCCC1 (centres undefined) [ROLIPRAM] | > 30 µM

Tested on: L929
Assay: Cytoprotective against human TNF-alpha-induced cell death in mouse L929 cells by MTT assay
Format: functional, cell-based

Row | Compound | IC50
43 | O=C1/C(=N/Nc2ccc(Cl)c([N+](=O)[O-])c2)C(c2ccccc2)NN1c1nc(-c2ccccc2)cs1 (centres undefined) | 9 µM

Biological target: T1, Tumor necrosis factor (Mus musculus, UniProt P06804)
T1 sequence (P06804 whole entry): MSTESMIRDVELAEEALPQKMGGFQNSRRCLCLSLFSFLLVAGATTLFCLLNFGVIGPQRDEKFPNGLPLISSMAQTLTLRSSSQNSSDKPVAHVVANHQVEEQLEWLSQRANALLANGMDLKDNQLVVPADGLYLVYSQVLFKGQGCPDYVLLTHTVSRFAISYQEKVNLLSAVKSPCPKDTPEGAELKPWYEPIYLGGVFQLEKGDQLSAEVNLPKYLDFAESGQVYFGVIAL
Assay: Inhibition of mouse recombinant TNF-alpha binding to antibody preincubated for 30 mins followed by antibody addition measured after 2 hrs by ELISA

Row | Compound | IC50
44 | CCCCn1cnc(CC(c2c(O)c3ccccc3oc2=O)c2c(O)c3ccccc3oc2=O)c1Cl | 16.5 µM
